For 16 molecules, IC50, CC50 and selectivity ratio results are on record in ChEMBL document CHEMBL1641452, “Synthesis and in vitro anti-hepatitis B virus activity of six-membered azanucleoside analogues” (Bioorg Med Chem, 2011).

The structures appear in SMILES notation. ≈ marks a conversion by molar mass, not a printed value. Some results are limits rather than exact numbers.

One series deals with Hepatitis B virus. The series is described as follows: Antiviral activity against Hepatitis B virus infected in human HepG2.2.15 cells assessed as inhibition of viral DNA replication by semi-quantitative EIA. As to conditions: HepG2 2.2.15. The series is classed as functional, organism-based. The essentials:
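HepG2 2.2.15 cells, derived from hepatoblastoma HepG2 and stably transfected with HBV, were seeded in flat-bottomed tissue culture wells. They received eight consecutive daily doses of compound in RPMI1640 with 2% fetal bovine serum, with lamivudine as the positive control. HBV nucleic acids and proteins were analysed at the end of treatment (day 8).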

A short description of series [1]: Cytotoxicity against human HepG2(2.2.15) cells. The series is classed as cell-based. Conditions: read-out: TC50 (the source's name).
Series [2] can be described thus: Selectivity index, ratio of TC50 for human HepG2(2.2.15) cells to IC50 for Hepatitis B virus. The series is classed as toxicity. As to conditions: read-out: Selectivity Index.

Take `CC(C)(C)OC(=O)N1CC(O)[C@@H](O)[C@@H](O)[C@@H]1n1cnc2c(N)ncnc21` (single isomer, unassigned): the IC50 in the series on Hepatitis B virus came out at 281 µg/mL (≈ 767 µM). In series [1], the CC50 was found to be 693 µg/mL (≈ 1890 µM). The selectivity ratio in series [2] was 3.6.

Turning to `Cc1cn([C@H]2[C@H](O)[C@H](O)C(O)CN2C(=O)OC(C)(C)C)c(=O)[nH]c1=O` (single isomer, unassigned), the half-maximal inhibitory concentration (IC50) in the series with Hepatitis B virus was found to be 33 µg/mL (≈ 92.4 µM). Besides, in series [1], the CC50 stood at 577 µg/mL (≈ 1620 µM). Moreover, the selectivity ratio in series [2] is 17.5.

On to `Nc1ccn([C@@H]2CS[C@H](CO)O2)c(=O)n1` [LAMIVUDINE], for which the IC50 with Hepatitis B virus was 4.51 µg/mL (≈ 19.7 µM). Further, the CC50 in series [1] amounted to 1000 µg/mL (≈ 4360 µM). Also, the selectivity ratio in series [2] came to 222.

For the molecule `CC(C)(C)OC(=O)N1C[C@@H](O)[C@@H](O)[C@H](O)[C@H]1n1cc(F)c(=O)[nH]c1=O`, the IC50 in the series with Hepatitis B virus came out at 2.74 µg/mL (≈ 7.58 µM). In series [1], the CC50 was found to be 37 µg/mL (≈ 103 µM). In addition, in series [2], the selectivity ratio stood at 13.5.

With `Cc1cn([C@@H]2[C@@H](O)[C@H](O)[C@@H](O)CN2C(=O)OC(C)(C)C)c(=O)[nH]c1=O`, the CC50 in series [1] was 1000 µg/mL (≈ 2800 µM).

With `Cc1cn([C@@H]2[C@@H](O)[C@H](O)C(O)CN2C(=O)OC(C)(C)C)c(=O)[nH]c1=O` (single isomer, unassigned), the CC50 in series [1] is greater than 1000 µg/mL.

As to `Cc1cn([C@@H]2[C@H](O)[C@H](O)C(O)CN2C(=O)OC(C)(C)C)c(=O)[nH]c1=O` (single isomer, unassigned), in the series with Hepatitis B virus, the concentration for half-maximal inhibition (IC50) amounted to 93 µg/mL (≈ 260 µM). Further, the CC50 in series [1] stood at 430 µg/mL (≈ 1200 µM). Further, in series [2], the selectivity ratio worked out at 4.6.

On to `CC(C)(C)OC(=O)N1CC(O)[C@@H](O)[C@H](O)[C@H]1n1cc(F)c(=O)[nH]c1=O` (single isomer, unassigned), for which the CC50 in series [1] was 192 µg/mL (≈ 533 µM).

For the molecule `CC(C)(C)OC(=O)N1CC(O)[C@@H](O)[C@H](O)[C@H]1n1ccc(=O)[nH]c1=O` (single isomer, unassigned), the CC50 in series [1] was greater than 1000 µg/mL.

Take `CC(C)(C)OC(=O)N1CC(O)[C@@H](O)[C@H](O)[C@H]1n1ccc(N)nc1=O` (single isomer, unassigned): the CC50 in series [1] is greater than 1000 µg/mL.

For `CC(C)(C)OC(=O)N1C[C@@H](O)[C@@H](O)[C@H](O)[C@@H]1n1cnc2c(N)ncnc21`, the CC50 in series [1] amounted to 1000 µg/mL (≈ 2730 µM).

With `Cc1cn([C@H]2[C@@H](O)[C@H](O)[C@@H](O)CN2C(=O)OC(C)(C)C)c(=O)[nH]c1=O`, the CC50 in series [1] came to 1000 µg/mL (≈ 2800 µM).

Regarding `CC(C)(C)OC(=O)N1C[C@@H](O)C(O)C(O)C1n1cnc2c(N)ncnc21` (single isomer, unassigned), in the series on Hepatitis B virus, the IC50 came out at 316 µg/mL (≈ 862 µM). For the same molecule, the CC50 in series [1] came out at 1000 µg/mL (≈ 2730 µM). Also, in series [2], the selectivity ratio came to 3.2.

With `CC(C)(C)OC(=O)N1C[C@@H](O)[C@@H](O)[C@H](O)[C@H]1n1cnc2c(N)ncnc21`, the 50% inhibitory concentration (IC50) with Hepatitis B virus was determined as 247 µg/mL (≈ 675 µM). In addition, the CC50 in series [1] came out at 1000 µg/mL (≈ 2730 µM). Further, the selectivity ratio in series [2] was 4.

In the case of `CC(C)(C)OC(=O)N1CC(O)[C@@H](O)[C@H](O)[C@H]1n1cnc2c(N)ncnc21` (single isomer, unassigned), the CC50 in series [1] was greater than 1000 µg/mL.

In the case of `CC(C)(C)OC(=O)N1C[C@H](O)[C@@H](O)[C@@H](O)[C@@H]1n1cc(F)c(=O)[nH]c1=O`, the CC50 in series [1] was determined as 29 µg/mL (≈ 80.3 µM).

As usually defined, the IC50 is the concentration at which inhibition is half-maximal.
